Published values of several laboratories.
Effect on: cell growth or viability

| SMILES | cell line | technique | concentration | time | quantity | value |
| --- | --- | --- | --- | --- | --- | --- |
| COc1ccc(NC(=O)Nc2cccc(-c3cn(Cc4ccccc4C)nn3)c2)cc1 | PC-9 | CCK-8 | 20 µM | 72 h | viability | 121% |
| O=C(Nc1ccc(F)cc1)Nc1nc2cc(-c3ccc4ncn(Cc5ccccc5)c(=O)c4c3)ccc2s1 | PC-9 | MTT |  | 72 h | IC50 | 7.3 µM |
| CC(C)(C)[C@H](N)C(=O)Nc1ccccc1/N=c1\cc(-c2ccc3c(c2)OCO3)oc2ccccc12 | HCT-116 | CCK-8 | 1 µM |  | inhibition | 14.6% |
| COc1ccc(NC(=O)NCc2cn(Cc3ccc(Cl)cc3)nn2)cc1 | PC-9 | CCK-8 | 50 µM | 72 h | viability | 104% |
| C[C@H](Nc1ccc2c(c1)OCCn1cc(N3C(=O)OC[C@H]3C(F)F)nc1-2)C(N)=O | AGS | ATP luminescence |  | 5 days | EC50 | 0.158 µM |
| COc1ccc(NC(=O)Nc2ccc(-c3cn(Cc4ccc(Cl)cc4)nn3)cc2)cc1 | PC-9 | CCK-8 | 50 µM | 72 h | viability | 87.3% |
| CCCS(=O)(=O)Oc1cc(C=NNC(=O)c2nc3ccccc3s2)ccc1OC | HCT-116 | MTT | 100 µM | 48 h | cell death | 42.7% |
| CCCCCCCCCCCCCCCCCCOc1ccc(CC(=O)OCC[N+]2(C)CCCCC2)cc1 | EKVX | SRB | 10 µM |  | inhibition | 2.11% |
| COCCC(=O)Nc1ccccc1/N=c1\cc(-c2ccc3nc(N)oc3c2)oc2ccccc12 | HCT-116 | CCK-8 | 1 µM |  | inhibition | 3.71% |
| CCC(=O)Nc1nc2cc(-c3ccc4ncn(Cc5ccccc5)c(=O)c4c3)ccc2s1 | PC-9 | MTT |  | 72 h | IC50 | > 20 µM |
| CCCCCCCCCCCCCCCCCCOc1cccc(CC(=O)OCC[N+]2(C)CCCCC2)c1 | EKVX | SRB | 10 µM |  | inhibition | 3.05% |
| O=C(Nc1ccc(Cl)cc1)Nc1cccc(-c2cn(Cc3cccc(Cl)c3)nn2)c1 | PC-9 | CCK-8 | 50 µM | 72 h | viability | 118% |
| CCCCCCCCCCCCCCCCCCOc1ccc(CC(=O)OCC[N+](CC)(CC)CC)cc1 | EKVX | SRB | 10 µM |  | inhibition | 12.5% |
| CS(=O)(=O)NCCC(=O)Nc1ccccc1/N=c1\cc(-c2ccc3nc(N)oc3c2)oc2ccccc12 | HCT-116 | CCK-8 | 1 µM |  | inhibition | 3.17% |
| Cc1nc(NC(=O)N2CCC[C@H]2C(N)=O)sc1-c1ccnc(C(C)(C)C(F)(F)F)c1 | AGS | ATP luminescence |  | 5 days | EC50 | 3.01 µM |
| CCCCCCCCCCCCCCCCCCOc1cccc(CC(=O)OCC[N+]2(C)CCCC2)c1 | EKVX | SRB | 10 µM |  | inhibition | 1.14% |
| COc1ccc2/c(=N/c3ccccc3NC(=O)[C@H](C)N)cc(-c3ccc4c(c3)OCCO4)oc2c1 | HCT-116 | CCK-8 | 1 µM |  | inhibition | 16.5% |

| SMILES | cell line | technique | concentration | time | quantity | value |
| --- | --- | --- | --- | --- | --- | --- |
| COc1ccc(NC(=O)NCc2cn(Cc3ccccc3C)nn2)cc1 | PC-9 | CCK-8 | 50 µM | 72 h | viability | 109% |
| Nc1ccccc1/N=c1\cc(-c2ccc3c(c2)OCO3)oc2ccccc12 | HCT-116 | CCK-8 | 1 µM |  | inhibition | 1.69% |
| O=C(Nc1ccc(Cl)cc1)Nc1ccc(-c2cn(Cc3ccc(Cl)cc3)nn2)cc1 | PC-9 | CCK-8 | 20 µM | 72 h | viability | 86% |
| Nc1nc2ccc(-c3c/c(=N\c4ccccc4NC(=O)CCN4CCOCC4)c4ccccc4o3)cc2o1 | HCT-116 | CCK-8 | 1 µM |  | inhibition | -4.11% |
| CC(=O)Nc1nc2cc(-c3ccc4ncn(Cc5ccccc5)c(=O)c4c3)ccc2s1 | PC-9 | MTT |  | 72 h | IC50 | > 20 µM |
| O=C(Nc1ccc(Cl)cc1)Nc1ccc(-c2cn(Cc3cccc(Cl)c3)nn2)cc1 | PC-9 | CCK-8 | 50 µM | 72 h | viability | 76.4% |
| CCCCCCCCCCCCCCCCCCOc1cccc(CC(=O)OCC[N+](CC)(CC)CC)c1 | EKVX | SRB | 10 µM |  | inhibition | 22.3% |
| O=C(Nc1ccc(Cl)cc1)Nc1cccc(-c2cn(Cc3ccc(Cl)cc3)nn2)c1 | PC-9 | CCK-8 | 50 µM | 72 h | viability | 110% |
| C=C(NC(=O)C(=C)NC(=O)c1csc(C2=N[C@@H]3c4csc(n4)[C@H]4NC(=O)c5csc(n5)[C@H]([C@](C)(O)[C@@H](C)O)NC(=O)[C@H]5CSC(=N5)/C(=C/C)NC(=O)[C@H]([C@@H](C)O)NC(=O)c5csc(n5)[C@]3(CC2)NC(=O)[C@H](C)NC(=O)C(=C)NC(=O)[C@H](C)NC(=O)[C@H]([C@@H](C)CC)N[C@@H]2C=Cc3c([C@H](C)O)cc(nc3[C@H]2O)C(=O)O[C@@H]4C)n1)C(N)=O | SK-OV-3 |  |  |  | EC50 | 2.5 µM |
| C[C@H](N)C(=O)Nc1ccccc1/N=c1\cc(-c2ccc3c(c2)OCCO3)oc2cc(F)ccc12 | HCT-116 | CCK-8 | 1 µM |  | inhibition | 5.4% |
| O=C(Nc1ccc(-c2cn(Cc3ccc(Br)cc3)nn2)cc1)Nc1ccccc1Br | PC-9 | CCK-8 | 20 µM | 72 h | viability | 85% |
| O=C(Nc1ccc(F)cc1)Nc1nc2cc(-c3ccc4ncn(CCN5CCOCC5)c(=O)c4c3)ccc2s1 | PC-9 | MTT |  | 72 h | IC50 | > 20 µM |
| COc1ccc(NC(=O)Nc2cccc(-c3cn(Cc4cccc(Cl)c4)nn3)c2)cc1 | PC-9 | CCK-8 | 50 µM | 72 h | viability | 136% |
| Cc1nc(Nc2ncc(C(=O)Nc3c(C)cccc3Cl)s2)cc(N2CC[C@H](O)C2)n1 | JVM13 | ATP luminescence | 10 µM | 72 h | inhibition | 32% |
| Cc1ccccc1Cn1cc(-c2cccc(NC(=O)Nc3ccc(F)cc3)c2)nn1 | PC-9 | CCK-8 | 50 µM | 72 h | viability | 123% |
| NCCC(=O)Nc1ccccc1/N=c1\cc(-c2ccc3nc(N)oc3c2)oc2ccc(O)cc12 | HCT-116 | CCK-8 | 1 µM |  | inhibition | 15% |
